Measured values taken from ChEMBL document CHEMBL3992564, “Design and synthesis of novel, potent and selective hypoxanthine analogs as adenosine A1 receptor antagonists and their biological evaluation” (Bioorg Med Chem, 2017).
pIC50, pKi: −log10 of the molar value. The source made the active and inactive calls. The rule behind the calls is not given here.

What was measured:
Adenosine receptor A2a = Adenosine receptor A2a (Homo sapiens, UniProt P29274); experiment: Displacement of [3H]ZM241385 from human adenosine A2A receptor expressed in HEK293 cell membranes at 1 uM after 90 mins relative to control
Method in brief: (§1)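 Membranes from HEK-293 cells stably transfected with human receptor, pre-treated with adenosine deaminase. Radioligands: 1 nM [3H]DPCPX (A1), 1 nM [3H]ZM241385 (A2A), 1.6 nM [3H]MRS-1754 (A2B), 2 nM [3H]HEMADO (A3). Buffers: Tris pH 7.4 (A1, A2A, A3) or pH 6.5 (A2B), with ADA. Incubated 90 min at room temperature, then filtered. Nonspecific binding defined with 100 µM NECA. Ki from 8 concentrations run in triplicate.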

[1] = biological target: T1, Adenosine receptor A2b (Homo sapiens) (UniProt P29275); experiment: Displacement of [3H]MRS-1754 from human adenosine A2B receptor expressed in HEK293 cell membranes at 1 uM after 90 mins relative to control; method in brief: as §1
T1 sequence (whole entry): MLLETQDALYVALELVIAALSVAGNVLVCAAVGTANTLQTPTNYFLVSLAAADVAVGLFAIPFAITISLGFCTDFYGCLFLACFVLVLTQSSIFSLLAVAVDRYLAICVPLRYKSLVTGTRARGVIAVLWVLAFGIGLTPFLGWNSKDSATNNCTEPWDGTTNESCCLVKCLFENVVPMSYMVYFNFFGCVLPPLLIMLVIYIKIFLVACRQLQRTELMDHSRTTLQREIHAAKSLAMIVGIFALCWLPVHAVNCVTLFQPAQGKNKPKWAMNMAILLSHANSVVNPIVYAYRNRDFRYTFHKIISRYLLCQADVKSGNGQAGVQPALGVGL

Liver = experiment: Metabolic stability in rat liver microsomes assessed as metabolic rate measured after 30 mins in presence of NADPH; format: ADME, microsome; settings: 0.5 h
[2] = biological target: T1, Adenosine receptor A2b (Homo sapiens); experiment: Displacement of [3H]MRS-1754 from human adenosine A2B receptor expressed in HEK293 cell membranes at 30 uM after 90 mins relative to control; method in brief: as §1
CYP2C19 = CYP2C19 (Homo sapiens, UniProt P33261); experiment: Inhibition of CYP2C19 (unknown origin) at 5 uM relative to control; format: ADME
[3] = Drug metabolism assessed as hydroxylation at N-1 propyl by metabolic soft spot analysis; format: physicochemical
CYP2C9 = CYP2C9 (Homo sapiens, UniProt P11712); experiment: Inhibition of CYP2C9 (unknown origin) at 5 uM relative to control; format: ADME
[4] = Drug uptake in Wistar rat brain at 5 mg/kg, po via gavage measured at 2 hrs post dose by LC-Ms/MS analysis; format: ADME, organism-based; settings: read-out: Drug uptake
Method in brief: (§2)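 Male Wistar rats, fasted overnight and for 2 h after dosing, given an oral solution at 5 mg/kg (0.5 mg/mL). Vehicle: NMP 10% with Labrasol 30% or PEG-400 20%, in citrate buffer […]. Blood and brain were taken at discrete time points, n = 2 per time point. Brain was homogenized 1:2 in PBS. Samples were precipitated with acetonitrile and run on LC-MS/MS; LLOQ 10 ng/mL.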

[5] = Cmax in Wistar rat at 5 mg/kg, po via gavage by LC-Ms/MS analysis; format: ADME, organism-based; parameters: dose 5 mg/kg, route oral; settings: in vivo
Method in brief: (§3)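 Male Wistar rats (230 ± 15 g), fasted overnight with water available. IV dose of 3 mg/kg given by tail vein as a solution (0.6 mg/mL, 5 mL/kg). PO dose of 5 mg/kg given by gavage as a suspension. Blood was collected into K2EDTA at 0.008 (IV only) to 24 h and plasma was spun off. Samples were precipitated with acetonitrile and run on LC/MS/MS. Parameters came from non-compartmental analysis of individual animals, mean of n = 4.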

[6] = Ratio of drug level in Wistar rat brain to plasma at 5 mg/kg, po via gavage measured at 4 hrs post dose by LC-Ms/MS analysis; format: ADME, organism-based; settings: read-out: BPR; method in brief: as §2
[7] = AUC(0 to t) in Wistar rat at 5 mg/kg, po via gavage by LC-Ms/MS analysis; format: ADME, organism-based; settings: in vivo; method in brief: as §3
hERG (KCNH2) [8] = biological target: T2, hERG (KCNH2) (Homo sapiens, UniProt Q12809); experiment: Inhibition of human ERG at 25 uM relative to control
[9] = Drug uptake in Wistar rat brain at 5 mg/kg, po via gavage measured at 4 hrs post dose by LC-Ms/MS analysis; format: ADME, organism-based; settings: read-out: Drug uptake; method in brief: as §2
Adenosine receptor A2b = biological target: T3, Adenosine receptor A2b (Homo sapiens, UniProt P29275); experiment: Displacement of [3H]MRS-1754 from human adenosine A2B receptor expressed in HEK293 cell membranes after 90 mins; method in brief: as §1
T3 sequence (P29275 whole entry): T1 sequence (whole entry)

[10] = Drug uptake in Wistar rat brain at 5 mg/kg, po via gavage measured at 1 hr post dose by LC-Ms/MS analysis; format: ADME, organism-based; settings: read-out: Drug uptake; method in brief: as §2
[11] = Protein binding in mouse plasma at 5 uM; format: ADME, cell-free; settings: read-out: PPB (converted)
hERG (KCNH2) [12] = biological target: T2, hERG (KCNH2); experiment: Inhibition of human ERG at 5 uM relative to control
[13] = Plasma concentration in Wistar rat at 5 mg/kg, po via gavage measured at 2 hrs post dose by LC-Ms/MS analysis; format: ADME, organism-based; method in brief: as §2
[14] = Tmax in Wistar rat at 5 mg/kg, po via gavage by LC-Ms/MS analysis; format: ADME, organism-based; settings: in vivo
Method in brief: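 Male Wistar rats (230 ± 15 g), fasted overnight with water available. IV dosing at 3 mg/kg by tail vein as solution (0.6 mg/mL, 5 mL/kg). PO dosing at 5 mg/kg by oral gavage. Serial blood sampling into K2EDTA from 0.008 (IV only) to 24 h. Plasma precipitated with acetonitrile containing internal standard and analysed by LC/MS/MS. Non-compartmental parameters calculated per animal; values are means of n = 4.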

[15] = Plasma concentration in Wistar rat at 5 mg/kg, po via gavage measured at 4 hrs post dose by LC-Ms/MS analysis; format: ADME, organism-based; method in brief: as §2
[16] = Plasma concentration in Wistar rat at 5 mg/kg, po via gavage measured at 1 hr post dose by LC-Ms/MS analysis; format: ADME, organism-based; method in brief: as §2
Rattus norvegicus = experiment: Natriuretic activity in Wistar rat at 3 to 30 mg/kg, po via gavage measured after 4 hrs; format: functional, organism-based
Method in brief: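 Male Wistar rats (250-300 g, n = 6) dosed orally at 5 mL/kg. Vehicles: DMAC 5%/NaOH/saline, or NMP 10%/PEG-400 20%/saline pH 12.0. Rats were then kept singly in metabolic cages without food or water for 4 h. Urine volume, Na+ and K+ were measured with a biochemistry analyser.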

T2 sequence (Q12809 whole entry): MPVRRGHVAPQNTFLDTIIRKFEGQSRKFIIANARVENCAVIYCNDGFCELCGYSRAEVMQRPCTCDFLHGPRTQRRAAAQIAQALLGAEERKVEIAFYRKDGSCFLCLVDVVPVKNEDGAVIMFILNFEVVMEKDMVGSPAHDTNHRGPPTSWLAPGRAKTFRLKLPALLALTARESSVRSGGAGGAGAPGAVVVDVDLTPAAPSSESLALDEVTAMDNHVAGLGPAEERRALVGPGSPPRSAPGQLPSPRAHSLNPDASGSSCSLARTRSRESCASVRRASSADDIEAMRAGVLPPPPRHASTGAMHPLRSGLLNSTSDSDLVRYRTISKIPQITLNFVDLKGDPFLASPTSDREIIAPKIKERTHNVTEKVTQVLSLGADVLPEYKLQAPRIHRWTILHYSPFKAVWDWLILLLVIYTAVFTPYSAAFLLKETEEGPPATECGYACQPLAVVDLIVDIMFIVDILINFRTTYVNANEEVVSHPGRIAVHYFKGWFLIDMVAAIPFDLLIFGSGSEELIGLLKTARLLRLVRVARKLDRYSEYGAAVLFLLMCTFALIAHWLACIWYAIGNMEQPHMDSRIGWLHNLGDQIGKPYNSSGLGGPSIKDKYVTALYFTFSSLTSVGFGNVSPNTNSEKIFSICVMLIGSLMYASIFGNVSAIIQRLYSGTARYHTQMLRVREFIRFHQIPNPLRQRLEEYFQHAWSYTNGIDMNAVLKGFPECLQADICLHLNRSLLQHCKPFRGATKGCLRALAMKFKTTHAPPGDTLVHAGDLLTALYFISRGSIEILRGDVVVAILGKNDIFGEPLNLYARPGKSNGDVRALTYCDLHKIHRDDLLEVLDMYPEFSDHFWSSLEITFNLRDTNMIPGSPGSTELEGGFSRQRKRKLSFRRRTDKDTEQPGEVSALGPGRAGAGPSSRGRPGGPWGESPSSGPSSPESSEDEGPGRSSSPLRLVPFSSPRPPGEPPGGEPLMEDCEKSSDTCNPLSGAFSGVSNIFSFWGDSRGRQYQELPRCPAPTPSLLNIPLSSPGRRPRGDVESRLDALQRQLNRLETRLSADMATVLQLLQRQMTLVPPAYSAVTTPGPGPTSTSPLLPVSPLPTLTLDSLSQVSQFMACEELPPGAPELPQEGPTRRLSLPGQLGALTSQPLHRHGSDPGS
Sequence of Adenosine receptor A2a (P29274 whole entry): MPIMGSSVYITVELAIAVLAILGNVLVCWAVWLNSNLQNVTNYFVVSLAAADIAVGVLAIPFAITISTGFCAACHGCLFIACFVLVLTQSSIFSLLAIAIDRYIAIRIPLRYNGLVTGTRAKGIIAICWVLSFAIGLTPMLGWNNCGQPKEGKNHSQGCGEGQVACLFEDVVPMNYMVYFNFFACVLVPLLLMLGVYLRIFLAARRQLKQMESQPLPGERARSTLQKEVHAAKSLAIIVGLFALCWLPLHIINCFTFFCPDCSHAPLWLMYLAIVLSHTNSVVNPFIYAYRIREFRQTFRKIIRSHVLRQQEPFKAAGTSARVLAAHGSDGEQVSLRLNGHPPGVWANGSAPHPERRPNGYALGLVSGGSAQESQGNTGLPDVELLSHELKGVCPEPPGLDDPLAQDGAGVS
Sequence of CYP2C9 (P11712 whole entry): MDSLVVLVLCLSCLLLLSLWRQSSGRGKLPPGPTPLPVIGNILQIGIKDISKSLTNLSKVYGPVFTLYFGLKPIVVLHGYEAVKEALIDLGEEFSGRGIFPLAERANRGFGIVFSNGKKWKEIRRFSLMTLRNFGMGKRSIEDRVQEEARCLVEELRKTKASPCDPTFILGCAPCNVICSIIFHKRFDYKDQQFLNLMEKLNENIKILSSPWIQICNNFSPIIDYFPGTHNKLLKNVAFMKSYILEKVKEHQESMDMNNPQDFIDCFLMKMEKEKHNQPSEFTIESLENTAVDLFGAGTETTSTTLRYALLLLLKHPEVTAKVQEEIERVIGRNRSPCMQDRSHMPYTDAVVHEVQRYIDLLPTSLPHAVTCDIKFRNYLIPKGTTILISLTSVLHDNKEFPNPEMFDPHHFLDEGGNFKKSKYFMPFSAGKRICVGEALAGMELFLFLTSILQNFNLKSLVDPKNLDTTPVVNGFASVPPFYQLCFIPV
Sequence of CYP2C19 (P33261 whole entry): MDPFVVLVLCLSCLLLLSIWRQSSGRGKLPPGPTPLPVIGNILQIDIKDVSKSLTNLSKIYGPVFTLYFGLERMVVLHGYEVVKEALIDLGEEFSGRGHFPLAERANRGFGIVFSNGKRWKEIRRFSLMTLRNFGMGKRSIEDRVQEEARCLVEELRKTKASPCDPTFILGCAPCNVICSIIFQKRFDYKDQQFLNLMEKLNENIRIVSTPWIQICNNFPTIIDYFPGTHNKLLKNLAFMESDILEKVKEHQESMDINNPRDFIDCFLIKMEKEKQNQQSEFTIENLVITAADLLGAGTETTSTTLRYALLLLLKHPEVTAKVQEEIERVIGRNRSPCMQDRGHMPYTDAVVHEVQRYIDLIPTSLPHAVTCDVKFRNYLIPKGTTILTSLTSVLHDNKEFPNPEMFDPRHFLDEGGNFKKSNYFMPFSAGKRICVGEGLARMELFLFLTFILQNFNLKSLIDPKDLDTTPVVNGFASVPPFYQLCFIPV

Compound | inhibition (Adenosine receptor A2a) | Drug metabolism (Liver) | inhibition at 5 µM (CYP2C19) | inhibition at 5 µM (CYP2C9) | concentration at 2 h [4] | Cmax [5] | AUC(0-t) [7] | inhibition at 25 µM (hERG (KCNH2) [8]) | concentration at 4 h [9] | pKi (Adenosine receptor A2b) | concentration at 1 h [10] | fraction unbound at 5 µM [11] | inhibition at 5 µM (hERG (KCNH2) [12]) | concentration at 2 h [13] | Tmax [14] | concentration at 4 h [15] | concentration at 1 h [16] | other results
CCCn1c(Oc2cccnc2C)nc2nc(C3CCCC3)[nH]c2c1=O | 33% | 0.07 nmol/min/mg | 10% | 4% | – | – | – | – | – | – | – | – | – | – | – | – | – | inhibition [1]: 49%; inhibition [2]: 91%; Drug metabolism [3]: Metabolite_Detected
CCCn1c(Oc2ccc(F)c(F)c2)nc2nc(C3CCCC3)[nH]c2c1=O | inactive | 0.08 nmol/min/mg | 0% | – | 50 nM | 9710 nM | 3.19 µM·h | 4% | 80 nM | < 5.00 | 90 nM | 0.01 | 2% | 940 nM | 97.8 min | 1810 nM | 1640 nM | Kp at 4 h [6]: 0.05; pIC50 (Adenosine receptor A2b): < 5.00; Activity (Rattus norvegicus): Active
CCCn1c(-c2cccc(OC)c2)nc2nc(C3CCCC3)[nH]c2c1=O | – | 0.05 nmol/min/mg | – | 7% | 10 ng/g | 1740 nM | 1.6 µM·h | 72% | 10 ng/g | 5.96 | 10 ng/g | 0.05 | 9% | 540 nM | 18 min | 40 nM | 670 nM | –
